# Published values of several laboratories.
# Read-out: metabolic stability
# Species: human
SMILES,medium,concentration,time,pH,half-life [min]
CCCCOC(=O)NS(=O)(=O)c1sc(CC(C)C)cc1-c1ccc2c(c1)CN(C(C)=O)C2,liver microsomes,1 µM,,pH 7.4,2.4
O=C1CCN(C(=O)Nc2ccc(F)c(C(F)F)c2)[C@@H]2CCCC[C@H]12,liver microsomes,,,,> 56
CCS(=O)(=O)Nc1ccc(OCCOCCOCCOCCOc2ccc(NS(=O)(=O)CC)cc2-c2cn(C)c(=O)c3ccccc23)c(-c2cn(C)c(=O)c3ccccc23)c1,liver microsomes,,,,< 2.3
O=C(OC(C(F)(F)F)C(F)(F)F)N1Cc2ccc(OCCN3CCOCC3)cc2C1,liver microsomes,,,,40
CC[C@@H]1C=CC(=O)O[C@@H]1C[C@@H](OC)[C@H](C)[C@H](OC)[C@@H](C)Cc1ccc(F)cc1,liver microsomes,,,,< 2.3
COc1ccc(-c2ocnc2C(=O)NCCCn2cncn2)cc1Cl,liver microsomes,,,,78.7
CC(C)(C)c1ccc(O)c(CN(Cc2cc(C(C)(C)C)ccc2O)C2CCC(NC(N)=O)CC2)c1 (stereo not shown),liver microsomes,1 µM,,pH 7.4,39.8
COc1ccc2cc(C(=O)Nc3ccc4c(c3)CN(C3CCC(=O)NC3=O)C4=O)ccc2c1 (stereo not shown),liver microsomes,2 µM,1 h,,3.8
Cc1cccc(-n2ncc(Cl)c(Cl)c2=O)c1,liver microsomes,,,,6.6
O=S(=O)(Nc1cccc(-c2nnn[nH]2)c1)c1ccc(Cl)c2nonc12,liver microsomes,,,,200
O=C(NC1CCC1)c1ccc2nc(-c3cccc(NS(=O)(=O)NCCN4CCCCC4)c3)cn2c1,liver microsomes,1 µM,,,21
CN1CCN(C(c2ccccc2)c2ccc(Cl)cc2)CC1 (racemic),liver microsomes,,,,> 100
CC[C@@H]1C=CC(=O)O[C@@H]1C[C@@H](O)[C@H](C)[C@H](OC)[C@@H](C)Cc1ccc(F)cc1,liver microsomes,,,,3.3
CC(C)NCC(O)COc1cccc2ccccc12 (stereo not shown),liver microsomes,1 µM,,pH 7.4,58.6
CCCCOC(=O)NS(=O)(=O)c1sc(CC(C)C)cc1-c1ccc2c(c1)CN(C(C)=O)CC2,liver microsomes,1 µM,,pH 7.4,5.4
CCN(CC)CCNC(=O)c1c(C)[nH]c(/C=C2\C(=O)Nc3ccc(F)cc32)c1C,liver microsomes,1 µM,,pH 7.4,37.4
Cc1ccc(S(=O)(=O)Nc2cccc(-c3nnn[nH]3)c2)cc1C,liver microsomes,,,,2
CCOC(=O)NS(=O)(=O)c1sc(CC(C)C)cc1-c1ccc2c(c1)CN(C(=O)OCC)C2,liver microsomes,1 µM,,pH 7.4,2.3
NCc1ccccc1,hepatocytes,5 µM,,,76.3
CCOC(=O)NS(=O)(=O)c1sc(CC(C)C)cc1-c1ccc2c(c1)CN(C(C)=O)C2,liver microsomes,1 µM,,pH 7.4,7.8
CCCCCCCc1c(C)nc2cc(OC)ccc2c1O,liver microsomes,1 µM,,,10.2
Cc1cnc(Nc2ccc(C(=O)NC3CCNCC3)c(F)c2)nc1Nc1cc(NS(=O)(=O)C(C)(C)C)cc(C(=O)NCCOCCOCCOCCC(=O)N2CCC(NC(=O)c3ccc(Nc4ncc(C)c(Nc5ccc(Cl)c(NS(=O)(=O)C(C)(C)C)c5)n4)cc3F)CC2)c1,liver microsomes,,,,8.2
C/C=C/C[C@H](C)[C@@H](OC)[C@@H](C)[C@H](O)C[C@H]1OC(=O)C=C[C@H]1CC,liver microsomes,,,,< 7
COc1ccc2nc3cc(Cl)ccc3c(Nc3cc(CN4CCCC4)c(O)c(CN4CCCC4)c3)c2n1,hepatocytes,1 µM,,,468
O=C(N[C@H](Cc1c[nH]c2ccccc12)C(=O)Nc1ccncc1)c1ccc(-c2ccc(F)c(F)c2)cc1F,liver microsomes,,,,18
O=C(CC1Cc2ccccc2C1)N[C@H](CN1CCCC1)[C@H](O)c1ccc(OC(F)(F)F)cc1,liver microsomes,1 µM,,pH 7.4,84
CCCN(C)Cc1cc(-c2[nH]c3cccc(F)c3c(=O)c2C)ccc1Cc1ccc(OC(F)(F)F)cc1,liver microsomes,,,,1.67
O=C(O)Cc1ccccc1Nc1c(Cl)cccc1Cl,hepatocytes,1 µM,,,18.4
